Measurements: PMC4857052 (Molecular pharmacology, 2012)
Values joined by “and” are separate entries in the source; they are usually repeats but may differ in a detail not shown here. Equal values may be shown once. Read-outs that look alike come from different tables or passages of the source.

Assays:
[1] = test system: TbU3; test: [3H]-2′deoxyuridine transport in bloodstream forms; format: cell-based, Trypanosoma brucei brucei
[2] = test system: TbU3 uracil transporter; test: [3H]-uracil transport in bloodstream forms; format: cell-based, Trypanosoma brucei brucei; conditions: for Km: read-out: Km, U3, bloodstream forms (BSF), Km of the permeant itself
[3] = test system: s427WT T. b. brucei bloodstream forms; test: Kinetic parameters of pyrimidine transport in wild-type bloodstream forms; format: cell-based, Trypanosoma brucei brucei; conditions: [3H]-permeant; strain s427WT
Outline: (§1)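 Log-phase cells were washed into HEPES/bicarbonate glucose buffer (pH 7.3) at 1 × 10^8/ml and mixed with an equal volume of [3H]-permeant, with or without unlabeled competitor, at ambient temperature. Uptake was stopped with ice-cold buffer containing saturating unlabeled permeant, then cells were spun through oil. Counts were corrected for nonspecific binding and Km, Vmax and Ki obtained by curve fitting. Runs were in triplicate. Thymidine: 10 μM label, 15 min. Orotic acid: 10 min.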

[4] = test system: T. b. brucei bloodstream forms; test: Uptake of other radiolabeled pyrimidines by wild-type bloodstream forms; format: cell-based, Trypanosoma brucei brucei; conditions: over 15 min; 2.5 μM [3H]-2′-deoxycytidine, 0.25 μM [3H]-cytosine, 1 μM [3H]-thymine
[5] = test system: 5FOARes T. b. brucei; test: Alamar blue drug sensitivity assay, 5FOARes; format: cell-based, Trypanosoma brucei brucei; conditions: for EC50: Trypanosoma brucei, read-out: EC50, 5FOARes, Mean; for RF, 5FOARes: resistance factor: IC50(resistant clone)/IC50(WT)
Outline: (§2)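 Bloodstream-form T. b. brucei s427 grown in HMI-9 with 10% FBS at 37°C under 5% CO2. Resistant lines were made by months of stepwise-increasing exposure to the analog, then cloned by limiting dilution. Viability was read by resazurin (Alamar blue) reduction. Thymidine rescue was tested by adding 100 μM thymidine.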

[6] = test system: 5FURes T. b. brucei; test: Alamar blue drug sensitivity assay, 5FURes; format: cell-based, Trypanosoma brucei brucei; conditions: for EC50: Trypanosoma brucei, read-out: EC50, 5FURes, Mean; for RF, 5FURes: resistance factor: IC50(resistant clone)/IC50(WT)
Outline: as §2

[7] = test system: 5F-2′dURes T. b. brucei; test: Alamar blue drug sensitivity assay, 5F-2′dURes; format: cell-based, Trypanosoma brucei brucei; conditions: for EC50: Trypanosoma brucei, read-out: EC50, 5F-2′dURes, Mean; for RF, 5F-2′dURes: resistance factor: IC50(resistant clone)/IC50(WT)
Outline: as §2

[8] = test system: T. b. brucei bloodstream forms strain 427 WT; test: Alamar blue drug sensitivity assay, wild-type; format: cell-based, Trypanosoma brucei brucei; conditions: for EC50: Trypanosoma brucei
Outline: as §2

[9] = test system: 5-FURes T. b. brucei; test: Pyrimidine transport in 5-FURes bloodstream forms; format: cell-based, Trypanosoma brucei brucei
[10] = test system: TbT1 (P1-type nucleoside transporter); test: [3H]-thymidine transport in bloodstream forms; format: cell-based, Trypanosoma brucei brucei; conditions: for effect on [3H]-thymidine transport (in words): bloodstream forms
[11] = molecular target: TbU1; conditions: procyclic forms (PCF), ref De Koning and Jarvis (1998), Papageorgiou et al. (2005), Gudin et al. (2006), cited from earlier work; for Ki: read-out: Ki, U1; for Ki / Ki, U1: NE = no effect on uptake at concentration indicated
[12] = test system: 5F-2′dURes cells; test: Metabolomic analysis of treated 5F-2′dURes cells; format: cell-based, Trypanosoma brucei brucei; conditions: 100 μM, 8 hours
[13] = test system: DNA of T. brucei bloodstream forms; test: Incorporation into DNA; format: cell-based, Trypanosoma brucei brucei; conditions: 100 μM, 12 hours; natural deoxynucleotides 500-5000-fold above detection limit
Outline: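 Bloodstream forms were exposed to 100 μM test compound for 12 h (37°C, 5% CO2), with untreated parallel controls. DNA was extracted by SDS/RNase A lysis overnight at 37°C and phenol/chloroform, then digested with 1000 units exonuclease III at 37°C for 48 h. The digest was mixed 1:3 with acetonitrile, centrifuged, and the supernatant analysed by HILIC–high-resolution LC-MS.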

[14] = test system: variant surface glycoprotein; test: Effect on glycosylation / variant surface glycoprotein content; format: cell-based, Trypanosoma brucei brucei; conditions: 100 μM
[15] = molecular target: TbU2; conditions: read-out: Ki, U2; procyclic forms (PCF); ref De Koning and Jarvis (1998), Papageorgiou et al. (2005), Gudin et al. (2006); cited from earlier work
[16] = test system: P1-type nucleoside transporter; test: [3H]-inosine uptake in bloodstream forms; format: cell-based, Trypanosoma brucei brucei
Outline: as §1

[17] = test system: T. b. brucei bloodstream forms; test: [3H]-orotic acid uptake, wild-type bloodstream forms; format: cell-based, Trypanosoma brucei brucei
[18] = test system: 5-FOARes trypanosomes; test: [3H]-orotic acid uptake, 5-FOARes versus wild-type; format: cell-based, Trypanosoma brucei brucei; conditions: over 10 min; two experiments
Outline: as §1

[19] = test system: 5F-2′dURes trypanosomes; test: [3H]-thymidine uptake in 5F-2′dURes; format: cell-based, Trypanosoma brucei brucei
Outline: as §1

[20] = molecular target: TbU3; test: [3H]-uridine transport in bloodstream forms; format: cell-based, Trypanosoma brucei brucei; conditions: 2.5 μM [3H]-uridine
[21] = read-out: EC50, WT, Mean, Alamar blue assay, wild-type sensitive control strain

| SMILES | Km [3] | Vmax [3] | EC50 [5] | RF, 5FOARes [5] | EC50 [6] | RF, 5FURes [6] | EC50 [7] | RF, 5F-2′dURes [7] | EC50 [8, 21] | effect on [3H]-thymidine transport (in words) [10] | Ki, U1 [11] | further results |
| --- | --- | --- | --- | --- | --- | --- | --- | --- | --- | --- | --- | --- |
| O=c1ccn([C@H]2C[C@H](O)[C@@H](CO)O2)c(=O)[nH]1 [2’Deoxyuridine, 2′-deoxyuridine] | 810 ± 310 µM | 1.3 ± 0.7 pmol (10^7 cells)^−1s^−1 | – | – | – | – | – | – | – | – | – | rate of [3H]-2′deoxyuridine uptake ([1]; 0.5 μM [3H]-2′deoxyuridine): 0.00045 pmol (10^7 cells)^−1s^−1; rate of [3H]-2′deoxyuridine transport ([1]; 5 μM [3H]-2′deoxyuridine, linear over 4 min): 0.0051 ± 0.0003 pmol/10^7 cells/s; inhibition of [3H]-2′deoxyuridine transport by unlabeled 2′-deoxyuridine ([1]; 5 μM label, 2.5 mM unlabeled): 76%; Km [2]: 810 ± 130 µM |
| Nc1ccn([C@H]2C[C@H](O)[C@@H](CO)O2)c(=O)n1 [2′-deoxycytidine] | – | – | – | – | – | – | – | – | – | – | – | accumulation of radiolabeled permeant (in words) [4]: just detectable accumulation |
| O=c1[nH]cc(F)c(=O)[nH]1 [5-Fluorouracil, 5-fluorouracil] | 2.5 ± 0.01 µM | 0.27 ± 0.02 pmol (10^7 cells)^−1s^−1 | 448 µM | 13 | 4710 µM | 131 | 76.1 µM | 2.1 | 35.9 µM | little or no effect | – | reduction of [3H]-5-FU transport in 5-FURes relative to wild-type ([9]; 0.5 μM [3H]-5-FU, n = 3): 76% ± 6; Km ([9]; [3H]-permeant, strain 5-FURes): 2.3 ± 0.4 µM; Ki [11]: 3 ± 0.8 µM |
| Nc1nc(=O)n([C@H]2C[C@H](O)[C@@H](CO)O2)cc1F [5Fl-2’-Ctd, 5-fluoro-2′-deoxycytidine] | – | – | 126 µM | 2.6 | 55 µM | 1.1 | > 5000 µM | >100 | 49.4 µM | – | – | reduction of sensitivity by addition of 100 μM thymidine ([8]; wild-type): 78 fold |
| O=c1[nH]c(=O)n([C@H]2C[C@H](O)[C@@H](CO)O2)cc1F [5Fl-2’-dUrd, 5-fluoro-2′-deoxyuridine] | – | – | 31 µM | 5.9 | 3.2 µM | 0.61 | 4300 µM | 825 | 5.2 µM | – | – | increase in dUMP in treated 5F-2′dURes cells relative to untreated wild-type cells [12]: two-fold; 5F-dUMP in DNA digest [13]: No 5F-dUMP was detected; reduction of sensitivity by addition of 100 μM thymidine ([7]; 5F-2′dURes cells): > 600 fold; EC50 ([8]; wild-type, thymidine-free HMI-9 with 100 μM thymidine added): 18.6 ± 3 µM; EC50 ([8]; wild-type, thymidine-free version of HMI-9): 0.77 ± 0.3 µM; reduction of sensitivity by addition of 100 μM thymidine ([8]; wild-type): 24 fold; changes in variant surface glycoprotein content [14]: no detectable changes |
| O=c1cn[nH]c(=O)[nH]1 [6-Azauracil] | – | – | 1390 µM | 1.4 | 157 µM | 0.16 | 1100 µM | 1.2 | 958 µM | – | – | Ki [11]: ~1000 µM |
| Nc1ccn([C@@H]2O[C@H](CO)[C@@H](O)[C@H]2O)c(=O)n1 [Cytidine] | – | – | – | – | – | – | – | – | – | little or no effect | NE, 1000 | Ki [15]: 0.057 ± 0.019 µM |
| Nc1cc[nH]c(=O)n1 [Cytosine] | – | – | – | – | – | – | – | – | – | – | NE, 1000 | accumulation of radiolabeled permeant (in words) [4]: did not detectably accumulate |
| O=c1[nH]cnc2nc[nH]c12 [Hypoxanthine] | – | – | – | – | – | – | – | – | – | – | NE, 1000 | Ki, U3 [2]: NE, 1000 |
| O=c1[nH]cnc2c1ncn2[C@@H]1O[C@H](CO)[C@@H](O)[C@H]1O [Inosine] | – | – | – | – | – | – | – | – | – | – | NE, 1000 | Km ([16]; read-out: Km of inosine uptake, n = 3): 0.89 ± 0.15 µM |
| O=C(O)c1cc(=O)[nH]c(=O)[nH]1 [Orotic acid] | – | – | – | – | – | – | – | – | – | little or no effect | – | uptake rate as fraction of the transport rate of [3H]-uracil and [3H]-5-FU [17]: ≤ 1%; reduction of [3H]-orotic acid uptake in 5-FOARes relative to wild-type [18]: 68.1% and 62.8% |
| N=C(N)c1ccc(OCCCCCOc2ccc(C(=N)N)cc2)cc1 [Pentamidine] | – | – | 0.017 µM | 2.2 | 0.0073 µM | 0.94 | 0.0079 µM | 1.0 | 0.0078 µM | – | – | – |
| Cc1cn([C@H]2C[C@H](O)[C@@H](CO)O2)c(=O)[nH]c1=O [Thymidine] | 1240 ± 310 µM | 0.067 ± 0.008 pmol (10^7 cells)^−1s^−1 | – | – | – | – | – | – | – | – | NE, 1000 | Ki [15]: 0.38 ± 0.07 µM; rate of [3H]-thymidine transport ([10]; 10 μM thymidine, 5-30 min): 0.0015 ± 0.0003 pmol(10^7 cells)^−1s^−1; Km ([10]; read-out: Km, T1, bloodstream forms (BSF)): 1240 ± 310 µM; increase in thymidine affinity relative to wild-type [19]: > 50 fold; increase in transport efficiency relative to wild-type [19]: six-fold; Vmax of [3H]-thymidine uptake ([19]; 10 μM [3H]-thymidine): 0.013 ± 0.002 pmol(10^7 cells)^−1s^−1; Km ([19]; read-out: Km of [3H]-thymidine uptake, 10 μM [3H]-thymidine): 22 ± 3 µM; Ki ([16]; read-out: Ki for inhibition of inosine uptake, monophasic, n = 4): 214 ± 51 µM |
| Cc1c[nH]c(=O)[nH]c1=O [Thymine] | – | – | – | – | – | – | – | – | – | little or no effect | – | Ki [11]: > 1000 µM; accumulation of radiolabeled permeant (in words) [4]: did not detectably accumulate |
| O=c1cc[nH]c(=O)[nH]1 [Uracil] | 1.5 ± 0.3 µM | 0.27 ± 0.05 pmol (10^7 cells)^−1s^−1 | – | – | – | – | – | – | – | failing to reach 50% inhibition even at 2.5 mM | – | Ki ([20]; read-out: Ki for inhibition of [3H]-uridine uptake, n = 3): 1.6 ± 0.2 µM; reduction of [3H]-uracil transport by unlabeled uracil ([2]; 0.15 μM [3H]-uracil, 1 mM unlabeled uracil): > 97%; rate of [3H]-uracil transport ([2]; 0.15 μM [3H]-uracil, linear for at least 120 s): 0.034 ± 0.002 pmol (10^7 cells)^−1s^−1; Vmax of uracil transport ([2]; mean of six triplicate experiments): 0.14 ± 0.03 pmol × 10^7 cells^−1 × s^−1; Km [2]: 0.54 ± 0.11 µM; Km ([9]; [3H]-permeant, strain 5-FURes): 0.66 ± 0.15 µM; Vmax ([9]; [3H]-permeant, strain 5-FURes): 0.16 ± 0.02 pmol (10^7 cells)^−1s^−1; Km ([11]; read-out: Km, U1, bold entry): 0.46 ± 0.09 µM |
| O=c1ccn([C@@H]2O[C@H](CO)[C@@H](O)[C@H]2O)c(=O)[nH]1 [Uridine] | 9500 ± 2700 µM | 16 ± 4 pmol (10^7 cells)^−1s^−1 | – | – | – | – | – | – | – | – | – | rate of [3H]-uridine transport ([20]; 0-30 min): 0.0043 ± 0.0003 pmol(10^7 cells)^−1s^−1; inhibition of [3H]-uracil uptake ([2]; 10 mM of the nucleoside, 0.15 μM [3H]-uracil): ~ 50%; Km [2]: 9500 ± 2700 µM; Ki ([9]; read-out: Ki for [3H]-uracil transport in 5-FURes, n = 3): ~10000 µM; Ki [11]: 33 ± 5 µM |
